The source of these data is PubChem BioAssay AID617 (SRMLSC, 2007).

In the assay the test system is E. coli BW25113 ΔtolC growth inhibition, OD615. The experiment in a line: E. coli ΔtolC antibacterial growth inhibition – strain BW25113 ΔtolC::kan, dose response (AID 617). The procedure, abridged: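 System: E. coli BW25113 ΔtolC::kan bacteria. Amount: 1:1000 diluted subculture inoculum. Medium: LB broth supplemented with kanamycin at 50 µg/mL. Compound dosing: serial dilution series of compound. Schedule: 20 h exposure at 37 °C. Detection: OD615. Measure: IC50 of bacterial growth inhibition. Benchmarks: chloramphenicol control, 30 µM final.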
Usually IC50 stands for the concentration at which inhibition is half-maximal. Take `Clc1ccc(OCCN2CCN(c3ncnc4sccc34)CC2)cc1`: the IC50 was 16.1 µM. To `Cc1[nH]n2c(=O)cc(C(C)(C)C)nc2c1-c1ccccc1` belongs 1.56 µM; to `COc1ccccc1N1CCN(C(=O)c2cc(-c3cccc(Cl)c3)on2)CC1`, 12.9 µM. Consider `CCOC(=O)c1c(NS(=O)(=O)c2cccc(OC)c2)sc2c1CCC2`, for which the IC50 was 56.2 µM. To `CCOC(=O)c1c(NC(=O)CN2CCCCC2)sc2c1CCN(C(=O)OCC)C2` belongs 10.7 µM; to `CC1(C)CC2CC(C)(CN2C(=O)c2cc(-c3ccccc3O)on2)C1` (stereo not drawn), 3.42 µM.

Consider `CCCCCCc1ccc(-c2ncc(N)cn2)cc1`, for which the IC50 is 16.6 µM.

As to `CCc1cccc(NC(=O)c2ccc(NS(=O)(=O)c3c(C)noc3C)cc2)c1`, the 50% inhibitory concentration (IC50) is 7.16 µM. In the case of `Cc1nc(N2CCN(c3ccccc3)CC2)nc2c1C(=O)CCC2`, the IC50 is 26.6 µM. In the case of `COc1ccc(-n2cnc3cc(NCc4cccs4)ccc32)cc1`, the IC50 was 10.6 µM.

As for `Cc1ccc2cc(C(c3nnnn3C3CCCC3)N(Cc3cccnc3)Cc3ccco3)c(=O)[nH]c2c1` (stereo not drawn), the IC50 was 13.7 µM. With `O=C(Nc1ccc2nc(-c3cccs3)[nH]c2c1)c1ccco1`, the IC50 is 82.7 µM. To `CCn1c(CNc2cccc(Cl)c2)nnc1SCC(=O)OC1CCCCC1` belongs 17.8 µM; to `O=C(Nc1ccc(N2CCN(C(=O)c3ccco3)CC2)c(Cl)c1)c1c(F)c(F)c(F)c(F)c1F`, 3.96 µM; to `N=c1n(CCN2CCOCC2)c2ccccc2n1CC(=O)c1ccc(Cl)c(Cl)c1`, 27.1 µM.

`Cc1ccc(C2CC(c3cccc(Br)c3)Nc3nnnn32)cc1` (stereo not drawn): the IC50 is 13 µM. Then `Cc1ccc(Cl)cc1N1CCN(Cc2nnnn2Cc2ccco2)CC1`, with 17.6 µM. In the case of `Clc1ccc(Cn2ncc3c(NCc4ccco4)ncnc32)c(Cl)c1`, the IC50 is 53.4 µM.

`Cc1cc(C)n(-c2nc3ccccc3nc2N2CCCCCC2)n1`: the IC50 was 18.4 µM.

With `CC1=CCC(COC(=O)Nc2ccccc2)CC1` (stereo not drawn), the IC50 was 26.8 µM. On to `COc1ccc(Cl)cc1N(C)C(=O)CCc1nc(-c2ccc(C)cc2)no1`, for which the IC50 was 15.2 µM. To `Cn1c(=O)n(Cc2ccccc2)c(=O)c2c1nc1n2CCCN1Cc1ccccc1` belongs 42.8 µM; to `CC(C)C1O/C(=N/C(=O)Nc2ccc(Cl)c(Cl)c2)NC1=O` (stereo not drawn), 2.07 µM; to `CCCCCc1cc(O)c2c(C)cc(=O)oc2c1`, 2.16 µM. For the molecule `O=C(CSc1ncc(-c2ccc(F)cc2)n1Cc1ccco1)Nc1ccc2c(c1)OCO2`, the IC50 was 7.29 µM. To `CC(C)N1CCC2(CC1)N=C(c1ccc3c(c1)OCO3)CC(c1cc(Cl)ccc1O)N2` (stereo not drawn) belongs 9.86 µM. Then `Cc1ccc2c(CC(=O)OCc3nc(N)nc(Nc4ccccc4C)n3)coc2c1`, with 10 µM; and `CC(=Nc1ccc(O)cc1)c1sc2ccccc2c1O`, with 0.89 µM. For `COC(=O)CNS(=O)(=O)c1ccc(Cc2ccc(S(=O)(=O)NCC(=O)OC)cc2)cc1`, the IC50 is 1.29 µM. For the molecule `O=c1[nH]c(NCCCO)nc2c1C1(CCCC1)Cc1ccccc1-2`, the IC50 is 8.77 µM. For the molecule `N#Cc1nc(COc2ccc(-c3ccccc3)cc2)oc1NCc1cccnc1`, the IC50 is 8.6 µM. On to `Cc1cccnc1Nc1nc(-c2ccc(O)cc2O)cs1`, for which the IC50 is 17.8 µM.

With `CCc1cc2cc(C(=O)N3CCN(Cc4ccccc4)CC3)sc2s1`, the IC50 was 10.3 µM.

For `Cc1nc2nc(COc3ccccc3)[nH]n2c(=O)c1Cc1ccccc1`, the IC50 was 1.32 µM. To `O=c1n(Cc2ccccc2)c2cc(Cl)cnc2n1Cc1ccccc1` belongs 10.2 µM; to `O=C(CSc1nc2ccccc2o1)Nc1ccccc1N1CCCCCC1`, 11.7 µM. To `COc1ccc(-c2noc(CCCc3ccccc3)n2)cc1OC` belongs 23.1 µM; to `O=C(c1ccc(COc2ccccc2Br)o1)N1CCCCCC1`, 98.8 µM; to `CC1CCCN(c2ccc(C(=O)NCCc3ccccc3)cn2)C1` (stereo not drawn), 49.4 µM.

As to `CC(C)C(C(=O)NCc1ccco1)N(C(=O)CNS(=O)(=O)c1ccc(Cl)cc1)C1CCCC1` (stereo not drawn), the IC50 is 24.8 µM. For the molecule `COc1ccc(CNC(=O)c2cc(-c3ccccc3OC)on2)cc1`, the IC50 was 56 µM. To `CCCn1c(SCC(=O)Nc2ccccc2N2CCCCC2)nc2c1c(=O)n(C)c(=O)n2C` belongs 11.7 µM. To `CCOC(=O)c1cc2oc(C)cc2n1CC(=O)OC1CCCCC1` belongs 17.6 µM. To `c1ccc(-c2oc3ncnc(NCCCn4ccnc4)c3c2-c2ccccc2)cc1` belongs 6.05 µM; to `CC1CN(S(=O)(=O)c2ccc(C(=O)Nc3nnc(-c4ccc5c(c4)CCCC5)o3)cc2)CC(C)O1` (stereo not drawn), 0.77 µM. Regarding `CCOC(=O)N1CCN(c2nc(N(c3ccccc3)c3ccccc3)nc(-n3ccnc3)n2)CC1`, the IC50 was 20.3 µM.

Regarding `N#Cc1ccc(CSc2nnc(-c3cccs3)n2-c2ccccc2)cc1`, the IC50 is 15.6 µM.

As for `CSCCOC(=O)C1=C(C)NC(=O)CC1c1ccccc1Cl` (stereo not drawn), the IC50 was 22.9 µM.

Consider `CC(=O)c1ccccc1OCC(O)CN1CCN(C(c2ccccc2)c2ccccc2)CC1` (stereo not drawn), for which the IC50 was 14.1 µM.

Turning to `O=C(CC(=O)c1cc(Cl)ccc1O)c1ccccc1`, the IC50 is 8.34 µM. `Cc1noc(C)c1COC(=O)c1cc(C)n(-c2ccccc2)c1C`: the IC50 is 11.5 µM. Then `Cc1ccc(OCc2nc(C#N)c(NCc3ccc4c(c3)OCO4)o2)cc1`, with 6.03 µM; and `CCOC(=O)c1cnn(-c2nc3sc4c(c3c(=O)[nH]2)CCCC4)c1N`, with 0.28 µM; and `C=CCc1cc(C)ccc1OCC(O)CN1CCN(c2ccccc2)CC1` (stereo not drawn), with 17 µM. Then `Fc1cccc(Cl)c1Cn1nnc(-c2ccc3c(c2)OCO3)n1`, with 20.3 µM; and `Cc1noc(NS(=O)(=O)c2ccc(NC(=O)Nc3ccc(Cl)c(Cl)c3)cc2)c1C`, with 4.51 µM; and `Cc1cccc(-c2nc(CS(=O)CC(=O)NCCCSC3CCCCC3)c(C)o2)c1` (stereo not drawn), with 10.1 µM.

Turning to `CCOc1ccc(S(=O)(=O)Nc2cc(Cl)ccc2O)cc1`, the IC50 was 9.22 µM.

Regarding `CCOC(=O)C1Cn2c(nc3c(c2=O)C(C)(CC)Cc2ccccc2-3)S1` (stereo not drawn), the IC50 was 24.2 µM. Then `Cc1cccc(N2C(N)=C(C#N)C(C#N)(C#N)C2c2ccccc2)c1` (stereo not drawn), with 13.3 µM.

As to `CCc1cc2c3c(c(=O)oc2cc1O)CCCC3`, the IC50 was 33 µM. As for `CCCc1cc(C(=O)Nc2cccc(Cl)c2)no1`, the IC50 was 14.6 µM. As for `O=C(Nc1scc(-c2cccs2)c1C(=O)O)c1cccs1`, the IC50 is 10.5 µM.

For `C=CCn1c(SCC(=O)Nc2nc3ccccc3s2)nnc1-c1ccccc1O`, the IC50 is 8.28 µM. To `CC(C)c1ccc(OCc2nc(-c3ccccn3)no2)c(Br)c1` belongs 14.9 µM. To `N#C/C(=C\C1CC=CCC1)c1nc2ccccc2[nH]1` (stereo not drawn) belongs 36.9 µM; to `CC1=C(C(=O)OC2CCCCCCC2)C(c2cccc(O)c2)NC(=O)N1` (stereo not drawn), 12.3 µM. To `COc1ccc(NS(=O)(=O)c2cc(C)ccc2NC(=O)c2cc(C)oc2C)cc1` belongs 58.6 µM; to `Cc1ccc(Cn2ncn3c(cc4ccccc43)c2=O)cc1`, 14.1 µM. As for `CC(C)N(Cc1nc(-c2ccccc2)no1)C(=O)c1ccc(Cl)cc1`, the IC50 is 19.5 µM. Then `CC(C)OCCCNc1ncnc2c1[nH]c1ccccc12`, with 5.88 µM; and `O=C(c1ccc(COc2ccccc2Cl)o1)N1CCN(c2ccccc2)CC1`, with 8.64 µM; and `Cc1cccn2c(=O)c3c(nc12)N1CCC(Cc2ccccc2)CC1C1(C3)C(=O)N(C)C(=O)N(C)C1=O` (stereo not drawn), with 17.7 µM. To `CCSc1nnc(NC(=O)c2cccc(OCc3c(C)noc3C)c2)s1` belongs 10.8 µM; to `CN(Cc1ccccc1)c1nc2c(c(=O)n(C)c(=O)n2C)n1CCCc1ccccc1`, 7.51 µM. With `Cc1nn(-c2ccccc2)c(C)c1C(=O)Nc1nnc(-c2ccco2)o1`, the IC50 is 6.38 µM.

`CC1=CC(C)(C)N(C(=O)c2ccc(F)cc2)c2cc3c(cc21)OCO3`: the IC50 was 12.7 µM. To `O=C1OC(c2ccc(O)cc2)(c2ccc(O)cc2)c2ccccc21` belongs 4.01 µM. Turning to `CCOC(=O)c1cn(CC)c2cc(N3CCCCC3)c(F)cc2c1=O`, the IC50 is 3.42 µM. To `O=C(NCc1ccco1)c1sc(=S)n2c1[nH]c(=O)c1ccccc12` belongs 1.26 µM. Consider `CCCOc1ccc2oc(=O)c3c(c2c1)CCCN3C(=O)CN1CCc2ccccc2C1`, for which the IC50 was 14.1 µM. Turning to `Cc1c(NC(=O)Nc2ccc(Cl)c(Cl)c2)c(=O)n(-c2ccccc2)n1C`, the IC50 was 39.6 µM.

Consider `Cc1c(C(=O)N2CCCCC2)oc2ccc(S(=O)(=O)N3CC(C)CC(C)C3)cc12` (stereo not drawn), for which the IC50 is 9.13 µM. Then `COc1nc(N(c2ccccc2)c2ccccc2)nc(-n2ccnc2)n1`, with 5.65 µM; and `O=S(=O)(Nc1nc2ccccc2nc1NCc1ccco1)c1cccs1`, with 8.75 µM; and `O=C(Nc1ccc(S(=O)(=O)N2CCCc3ccccc32)cc1)C1CCCO1` (stereo not drawn), with 19.6 µM. Then `Oc1c(CN2CCc3ccccc3C2)cc(Cl)c2cccnc12`, with 8.71 µM; and `CCc1ccccc1NS(=O)(=O)c1ccc(SC)cc1`, with 41.6 µM. Take `COc1ccc(-n2c(C)nc3c(cnn3-c3ccc(Cl)cc3)c2=O)cc1`: the IC50 is 20.9 µM.

Take `OC(c1cccc(OCc2ccccc2)c1)c1nnc(-c2ccccc2)o1` (stereo not drawn): the IC50 was 72.1 µM.

In the case of `COc1ccccc1N1CCN(C(c2ccc(Cl)cc2)c2nnnn2C(C)(C)C)CC1` (stereo not drawn), the IC50 was 26.5 µM. On to `O=C(c1noc2c1CCc1ccccc1-2)N1CCc2ccccc2C1`, for which the IC50 is 6.67 µM.

With `CN1CCN(c2c(F)cc3c(=O)c(C(=O)O)cn4c3c2SCC4)CC1`, the IC50 was 0.91 µM.

For the molecule `Oc1ccccc1-c1cc(-c2ccc3c(c2)OCCO3)n[nH]1`, the IC50 is 8.15 µM. `COc1ccc(-c2noc(CCC(=O)N(C)c3cccc(C)c3)n2)cc1`: the IC50 is 22.7 µM. To `COc1cc(C2C(C(=O)c3ccc(C)o3)=C(O)C(=O)N2c2cc(C)on2)cc(Br)c1O` (stereo not drawn) belongs 24.7 µM; to `C=CCOC(=O)C(C#N)c1nc2ccccc2nc1N1CCN(Cc2ccccc2)CC1` (stereo not drawn), 17.2 µM; to `CCOC(=O)c1cc(C)n(S(=O)(=O)c2ccc(C)cc2)c1C`, 12.4 µM.
